Assay outcomes as filed in PubChem.
IDH1 mut inh: inhibitors of IDH1 R132H reductase, primary screen, biochemical, plate reader, single point | Isocitrate dehydrogenase [NADP] cytoplasmic (Homo sapiens), O75874 | diaphorase/resazurin fluorescence, 60 min | actives 0.18% (n = 70,000) | inhibition, % at 10 µM; in the data active means inhibition above about 34%; inconclusive means no clear call, values can overlap the other calls; inactive means below about 11%;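 further: 0% = DMSO and 100% = no enzyme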
GASC1 inh: inhibitors of GASC-1 (KDM4C) histone demethylase, primary screen, biochemical, single concentration HTS. GST-KDM4C 2-372, H3K9me3 peptide, LANCE TR-FRET. inhibition, % at 12.5 µM. actives 0.15% (n = 96,000). AID 720574, 2013;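 active means mean replicate inhibition above about 25%, with at least 55% of replicates also reaching it, limit read from the data, passing the limit was not always enough; inconclusive means only one of those two conditions met; inactive means neither condition met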
Target sequence (Q9H3R0 2-372 limits assumed): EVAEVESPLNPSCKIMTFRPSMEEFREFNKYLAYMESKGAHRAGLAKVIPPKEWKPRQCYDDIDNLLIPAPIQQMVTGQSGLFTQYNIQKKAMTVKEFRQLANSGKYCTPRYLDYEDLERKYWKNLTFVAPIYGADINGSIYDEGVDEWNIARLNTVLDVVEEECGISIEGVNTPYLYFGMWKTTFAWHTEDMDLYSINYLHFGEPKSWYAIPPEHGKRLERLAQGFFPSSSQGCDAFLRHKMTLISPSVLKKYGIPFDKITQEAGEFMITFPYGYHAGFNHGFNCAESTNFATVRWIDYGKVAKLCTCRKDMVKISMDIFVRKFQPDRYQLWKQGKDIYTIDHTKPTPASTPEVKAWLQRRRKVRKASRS
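Material: N-terminal GST-fused human GASC-1 (KDM4C) fragment, residues 2-372. Input: 10 nM enzyme. Incubation: enzyme reaction 30 min, then detection 60 min, both room temperature. Doses: one test concentration per compound. Read-out basis: inhibition from TR-FRET ratio decrease. Detection: LANCE TR-FRET, excitation 340 nm, emissions 618 and 671 nm.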
T cruzi growth-1: T. cruzi intracellular proliferation inhibitors, primary screen, cell-based, beta-gal Tulahuen parasites, NIH3T3 host, luminescence; T. cruzi beta-gal in NIH3T3, GalScreen luminescence, 90 h; inhibition, % at 8.34 µM; actives 5.9% (n = 77,000); AID 624255, 2012;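 active means mean inhibition above about 93%, with at least 55% of replicates each passing it, limit read from the data, passing the limit was not always enough; inconclusive means only one of those two conditions holds; inactive means neither condition holds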
T cruzi growth-2: T. cruzi intracellular proliferation inhibitors, confirmation, cell-based, NIH3T3 host, beta-gal parasite, luminescence, cherry-pick | shares compounds with T cruzi growth-1 | T. cruzi beta-gal in NIH3T3, GalScreen luminescence, 90 h | inhibition, % at 8.35 µM | actives 72% (n = 5,600);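 active means mean replicate inhibition above about 95% and at least 55% of replicates individually reaching it, limit read from the data; inconclusive means only one of the two criteria is met; inactive means neither criterion is met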
T cruzi growth-3: inhibitors of intracellular T. cruzi replication, confirmation, NIH3T3 host cells, beta-gal parasites, cherry-pick, set 2. shares compounds with T cruzi growth-1. T. cruzi beta-gal in NIH3T3, GalScreen luminescence, 90 h. inhibition, % at 2.09 µM. actives 21% (n = 5,600). AID 651740, 2012;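 active means mean inhibition above about 95%, with at least 55% of replicates also reaching it, limit read from the data; inconclusive means meets just one of the two conditions; inactive means meets neither condition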;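 further: plate controls were neutral control median for no effect and positive control median for full effect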
NIH3T3 tox: cytotoxicity in mouse NIH/3T3 fibroblasts, confirmation, cytotoxicity control for T. cruzi proliferation inhibitor project, cell-based, cherry-pick, single point; shares compounds with T cruzi growth-1; NIH/3T3 viability, CellTiter-Glo ATP luminescence, 90 h; cytotoxicity (signal decrease), % at 8.35 µM; actives 14% (n = 5,600);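 active means mean signal decrease across replicates above about 35% based on untreated-well scatter, with enough replicates individually passing, limit read from the data; inconclusive means no rule stated though some were filed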;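 further: 0% = median of neutral control wells and 100% = median of positive control wells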
3T3 cytotox 2: NIH/3T3 fibroblast cytotoxicity, confirmation, cytotoxicity control, cell-based, cherry-pick, single point, set 2. inhibition, % at 24.9 µM. actives 56% (n = 5,600). shares compounds with T cruzi growth-1. NIH/3T3 viability, CellTiter-Glo ATP luminescence, 90 h;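 active means mean loss of cell viability signal at or above a set limit, and enough replicates individually reaching it; inconclusive means meets only the mean limit or only the replicate share; inactive means meets neither condition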;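 further: 0% = median of neutral control wells and 100% = median of positive control wells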
* = called active by the depositor; ? = inconclusive; . = no result shown. The entries come from a sample that favours hits as a whole.

SMILES | IDH1 mut inh | GASC1 inh | T cruzi growth-1 | T cruzi growth-2 | T cruzi growth-3 | NIH3T3 tox | 3T3 cytotox 2
C[C@@H]1CN([C@H](C)CO)C(=O)c2cccc(NC(=O)c3nc4ccccc4s3)c2O[C@H]1CN(C)C(=O)Nc1ccc(C(F)(F)F)cc1 | -1 | -1 | 93* | ? | ? | 19 | 50*
C[C@H]1CN([C@@H](C)CO)S(=O)(=O)c2ccc(/C=C/c3ccccc3)cc2O[C@@H]1CN(C)C(=O)Nc1cc(F)ccc1F | 2 | 0 | . | . | . | . | .
COC(=O)[C@H]1[C@H](CO)[C@H]2Cn3c(ccc(-c4cccc(OC)c4)c3=O)[C@H]2N1CC1CC1 | . | 4 | 75 | . | . | . | .
O=C(NC1CCCC1)[C@@H]1[C@@H](CO)[C@@H]2Cn3c(ccc(-c4ccncc4)c3=O)[C@@H]2N1CC1CC1 | . | 0 | 42 | . | . | . | .
C[C@@H]1CN([C@H](C)CO)C(=O)c2cc(NC(=O)Nc3ccc(F)cc3)ccc2O[C@@H]1CN(C)Cc1ccc(Oc2ccccc2)cc1 | 0 | 1 | ? | 96* | 30 | 34 | 106*
C[C@@H]1CN([C@H](C)CO)S(=O)(=O)c2ccc(/C=C/c3ccccc3)cc2O[C@H]1CN(C)C(=O)Nc1ccc(F)cc1 | 1 | 2 | 126* | 109* | 95 | 45* | 89*
CO[C@H](CN(C)C(=O)C1CCOCC1)[C@H](C)CN([C@H](C)CO)S(=O)(=O)c1ccccc1 | 0 | 0 | 15 | . | . | . | .
O=C(c1ccc(F)cc1)N1CCCCN2[C@H](C1)[C@H](c1ccc(-c3ccc(F)cc3)cc1)[C@@H]2CO | . | . | 93 | . | . | . | .
O=C(Nc1ccccc1F)N1CCCCN2[C@H](C1)[C@H](c1ccc(C3=CCCC3)cc1)[C@@H]2CO | . | 0 | 37 | . | . | . | .
Cc1ccc(S(=O)(=O)N(C)C[C@@H]2OCCCC[C@@H](C)Oc3ccc(NS(=O)(=O)c4cccs4)cc3C(=O)N([C@H](C)CO)C[C@@H]2C)cc1 | . | 0 | 61 | . | . | . | .
CCCNC(=O)N(C)C[C@H]1[C@H](c2ccccc2)[C@@H](CO)N1C(=O)c1ccccc1 | . | 0 | 31 | . | . | . | .
C[C@H](CO)N1C[C@H](C)[C@H](CN(C)C)Oc2cc(C#Cc3cccc(F)c3)ccc2S1(=O)=O | -2 | 1 | -42 | . | . | . | .
COCC(=O)N1[C@H](C#N)[C@H](c2ccc(C#CCC3CCCC3)cc2)[C@@H]1CO | . | 0 | 92 | . | . | . | .
N#C[C@@H]1N[C@@H](CO)[C@H]1c1ccc(C#CC2CCCC2)cc1 | . | 1 | ? | 71 | 8 | -26 | -1
C[C@@H]1CN([C@H](C)CO)S(=O)(=O)c2ccc(-c3cccc(C#N)c3)cc2O[C@@H]1CN(C)C(=O)c1ccccc1 | 0 | 2 | 78 | . | . | . | .
CCCNC(=O)[C@@H]1[C@@H](CO)[C@@H]2Cn3c(ccc(-c4ccccc4OC)c3=O)[C@@H]2N1C(=O)CC | . | 0 | 13 | . | . | . | .
O=C(c1ccccn1)N1CC[C@@H]2[C@@H](CO)Nc3ccc(-c4ccc(F)cc4)cc3[C@@H]21 | . | 0 | 112* | 105* | 80 | 7 | 16
C[C@@H]1CN([C@@H](C)CO)S(=O)(=O)c2ccc(-c3ccccc3F)cc2O[C@@H]1CN(C)Cc1cncnc1 | 5 | 0 | 64 | . | . | . | .
COc1ccc(S(=O)(=O)N2C[C@H](O)COC[C@@H]3O[C@H](CC(=O)NCc4ccc(Cl)c(Cl)c4)CC[C@H]32)cc1 | . | -2 | 144* | 71 | 20 | 24 | 64*
COc1ccc(CN(C)C[C@H]2OCCCC[C@H](C)Oc3ccc(NC(=O)C4CCCCC4)cc3C(=O)N([C@H](C)CO)C[C@H]2C)cc1 | 9 | 2 | 107* | 73 | 35 | 5 | 26*
O=C(COc1ccc(Br)cc1)Nc1cccc(-c2nnc(-c3ccccc3)o2)c1 | 0 | . | . | . | . | . | .
CC(C)C(=O)Nc1ccc2c(c1)C(=O)N(C)[C@H]1CC[C@@H](CC(=O)N[C@H](C)c3ccccc3)O[C@@H]1CO2 | . | -2 | -34 | . | . | . | .
COc1cccc(-c2ccc3c(c2)O[C@H](CN(C)Cc2ccncc2)[C@@H](C)CN([C@@H](C)CO)S3(=O)=O)c1 | 18 | 2 | . | . | . | . | .
C[C@@H]1CCCCO[C@H](CN(C)Cc2ccc(C(=O)O)cc2)[C@H](C)CN([C@@H](C)CO)C(=O)c2cc(NS(=O)(=O)c3cccs3)ccc2O1 | 12 | 3 | -6 | . | . | . | .
C[C@@H]1CCCCO[C@H](CN(C)S(=O)(=O)c2ccccc2)[C@@H](C)CN([C@@H](C)CO)C(=O)c2cc(NC(=O)Nc3ccc(F)cc3)ccc2O1 | . | -1 | 106* | 108* | 75 | 5 | 36*
SMILES | IDH1 mut inh | GASC1 inh | T cruzi growth-1 | T cruzi growth-2 | T cruzi growth-3 | NIH3T3 tox | 3T3 cytotox 2
Cc1noc(C)c1NC(=O)N(C)C[C@H]1Oc2c(NC(=O)NC3CCCCC3)cccc2C(=O)N([C@H](C)CO)C[C@@H]1C | 1 | . | 0 | . | . | . | .
NC(=O)COc1ccc(C2NC(=S)NC(c3ccccc3)=C2C(=O)c2ccccc2)cc1 (stereo not given) | 0 | . | . | . | . | . | .
C[C@@H]1CN([C@H](C)CO)S(=O)(=O)c2ccc(-c3ccncc3)cc2O[C@@H]1CN(C)Cc1ccccc1 | 1 | 2 | 88 | . | . | . | .
COc1cccc(-c2ccc3c(c2)O[C@@H](CN(C)Cc2cncnc2)[C@H](C)CN([C@H](C)CO)S3(=O)=O)c1 | -2 | 2 | ? | ? | 64 | 39* | 72*
CN1c2ccc(-c3cccc(C#N)c3)cc2[C@@H]2[C@@H](CCN2S(=O)(=O)c2ccccc2)[C@H]1CO | . | 1 | 97* | 98* | 109* | 52* | 76*
O=C(CSc1nnnn1-c1ccccc1)Nc1ccc(Cl)c(C(=O)O)c1 | 0 | . | . | . | . | . | .
CCCNC(=O)N1CC2(CN(C)C2)c2c(n(C)c3cc(OC)ccc23)[C@H]1CO | . | 0 | . | . | . | . | .
